Columns and labels:
[1] = molecular target: T1, ATP-dependent translocase ABCB1 (Homo sapiens, UniProt P08183); assay: Ratio of inhibition of P-gp overexpressed in human DU145-TxR cells assessed as increase in intracellular compound accumulation after 2.5 hrs in presence of tariquidar by LC-MS/MS analysis to Inhibition of P-gp overexpressed in human DU145-TxR cells assessed as decrease in intracellular compound accumulation after 2.5 hrs in absence of tariquidar by LC-MS/MS analysis; type: cell-based
How it was run: (§1)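 P-gp-overexpressing DU145TXR cells exposed to test compounds with or without tariquidar. Intracellular compound measured by LC–MS/MS, with daunorubicin as a transported-substrate control. Ratio is accumulation with tariquidar divided by accumulation without.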

[2] = molecular target: T1, ATP-dependent translocase ABCB1; assay: Reversal of P-gp mediated multidrug resistance in human DU145-TxR cells overexpressing P-gp assessed as potentiation of paclitaxel-induced cytotoxicity by measuring fold reduction paclitaxel IC50 at 3 uM after 48 hrs by MTT assay relative to parent compound; type: cell-based
How it was run: (§2)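 DU145TXR cells seeded at 3000 per well, 24 h later treated 48 h with paclitaxel alone or with 3, 5, 7 or 10 μM inhibitor in complete medium (DMSO vehicle). MTT 4 h, formazan dissolved in DMSO, A570 read, background subtracted, viability relative to DMSO. IC50 by four-parameter nonlinear fit; eight replicates, at least two experiments. Fold values compare paclitaxel alone or with parent inhibitor.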

[3] = molecular target: T2, P-glycoprotein (ABCB1, mouse MDR3) ATPase (Mus musculus, UniProt P21447); assay: Effect on basal ATPase hydrolysis of recombinant mouse MDR3 expressed in Pichia pastoris measured after 30 mins in presence of NADH by coupled enzyme assay (reference value: 100 +/- 7 %); set-up: scale not given: the % may be the effect or the level left; settings: recombinant mouse MDR3 (P-gp) expressed in Pichia pastoris, read-out: Activity
[4] = molecular target: T1, ATP-dependent translocase ABCB1; assay: Reversal of P-gp mediated multidrug resistance in human DU145-TxR cells overexpressing P-gp assessed as potentiation of paclitaxel-induced cytotoxicity by measuring fold reduction paclitaxel IC50 at 3 uM after 48 hrs by MTT assay relative to paclitaxel alone; type: cell-based; how it was run: as §2
[5] = molecular target: T3, P-glycoprotein (ABCB1, MDR1) ATPase (Homo sapiens, UniProt P08183); assay: Inhibition of verampil-stimulated ATPase hydrolysis in recombinant human MDR1 expressed in Pichia pastoris measured after 30 mins in presence of NADH by coupled enzyme assay (reference value: 100 +/- 6 %); set-up: scale not given: the % may be the effect or the level left; settings: recombinant human MDR1 (P-gp) expressed in Pichia pastoris
[6] = molecular target: T2, P-glycoprotein (ABCB1, mouse MDR3) ATPase; assay: Inhibition of verampil-stimulated ATPase hydrolysis in recombinant mouse MDR3 expressed in Pichia pastoris measured after 30 mins in presence of NADH by coupled enzyme assay (reference value: 100 +/- 8 %); set-up: scale not given: the % may be the effect or the level left; settings: recombinant mouse MDR3 (P-gp) expressed in Pichia pastoris
[7] = molecular target: T1, ATP-dependent translocase ABCB1; assay: Inhibition of P-gp overexpressed in human DU145-TxR cells assessed as increase in cellular accumulation of calcein AM at 2 uM preincubated for 6 hrs followed by calcein AM addition by fluorescence imaging analysis; type: cell-based
How it was run: (§3)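 Confluent DU145TXR monolayers in phenol red-free RPMI 1640 given 2 μM inhibitor (DMSO vehicle) and 1 μg mL−1 calcein AM, either added together or after a 6 h inhibitor-only preincubation at 37 °C. Calcein fluorescence (ex 485 / em 535 nm) read over 60 min at 20 min intervals. Six replicates, at least two independent experiments.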

[8] = tested on: P-glycoprotein 1 Abcb1a (Mus musculus); assay: Inhibition of 2',3'-(2,2,5,5,-tetramethyl-3-pyrroline-l-oxyl-3-carboxylic acid ester)ATP interaction with mouse MDR3 P-gp expressed in Escherichia coli BL21 (DE3) assessed as reduction in ATP binding from 2 to 1 of nucleotide to mol of protein by ESR analysis (reference value: 1.8 +/- 0.1)
[9] = molecular target: T1, ATP-dependent translocase ABCB1; assay: Inhibition of P-gp overexpressed in human DU145-TxR cells assessed as increase in cellular accumulation of calcein AM at 2 uM pretreated followed by calcein AM addition by fluorescence imaging analysis; type: cell-based; how it was run: as §3
[10] = molecular target: T1, ATP-dependent translocase ABCB1; assay: Reversal of P-gp mediated multidrug resistance in human DU145-TxR cells overexpressing P-gp assessed as potentiation of paclitaxel-induced cytotoxicity by measuring fold reduction paclitaxel IC50 at 7 uM after 48 hrs by MTT assay relative to paclitaxel alone; type: cell-based; how it was run: as §2
[11] = molecular target: P-glycoprotein 1 Abcb1a (Mus musculus); assay: Inhibition of spin-labelled adenine nucleotide interaction with mouse MDR3 P-gp expressed in Escherichia coli BL21 (DE3) assessed as apparent dissociation constant by ESR analysis (reference value: 36.5 +/- 3.6 uM)
[12] = molecular target: T1, ATP-dependent translocase ABCB1; assay: Reversal of P-gp mediated multidrug resistance in human DU145-TxR cells overexpressing P-gp assessed as potentiation of paclitaxel-induced cytotoxicity by measuring fold reduction paclitaxel IC50 at 5 uM after 48 hrs by MTT assay relative to parent compound; type: cell-based; how it was run: as §2
[13] = molecular target: T1, ATP-dependent translocase ABCB1; assay: Reversal of P-gp mediated multidrug resistance in human DU145-TxR cells overexpressing P-gp assessed as potentiation of paclitaxel-induced cytotoxicity by measuring fold reduction paclitaxel IC50 at 5 uM after 48 hrs by MTT assay relative to paclitaxel alone; type: cell-based; how it was run: as §2
[14] = molecular target: T1, ATP-dependent translocase ABCB1; assay: Reversal of P-gp mediated multidrug resistance in human DU145-TxR cells overexpressing P-gp assessed as potentiation of paclitaxel-induced cytotoxicity by measuring fold reduction paclitaxel IC50 at 10 uM after 48 hrs by MTT assay relative to parent compound; type: cell-based; how it was run: as §2
[15] = molecular target: T1, ATP-dependent translocase ABCB1; assay: Reversal of P-gp mediated multidrug resistance in human DU145-TxR cells overexpressing P-gp assessed as potentiation of paclitaxel-induced cytotoxicity by measuring fold reduction paclitaxel IC50 at 10 uM after 48 hrs by MTT assay relative to paclitaxel alone; type: cell-based; how it was run: as §2
[16] = molecular target: T1, ATP-dependent translocase ABCB1; assay: Reversal of P-gp mediated multidrug resistance in human DU145-TxR cells overexpressing P-gp assessed as potentiation of paclitaxel-induced cytotoxicity by measuring fold reduction paclitaxel IC50 at 7 uM after 48 hrs by MTT assay relative to parent compound; type: cell-based; how it was run: as §2
[17] = molecular target: T3, P-glycoprotein (ABCB1, MDR1) ATPase; assay: Effect on basal ATPase hydrolysis of recombinant human MDR1 expressed in Pichia pastoris measured after 30 mins in presence of NADH by coupled enzyme assay (reference value: 100 +/- 5 %); set-up: scale not given: the % may be the effect or the level left; settings: recombinant human MDR1 (P-gp) expressed in Pichia pastoris, read-out: Activity
[18] = molecular target: T2, P-glycoprotein (ABCB1, mouse MDR3) ATPase; assay: Effect on verampil-mediated ATPase hydrolysis of recombinant mouse MDR3 expressed in Pichia pastoris measured after 30 mins in presence of NADH by coupled enzyme assay (reference value: 100 +/- 8 %); set-up: scale not given: the % may be the effect or the level left; settings: recombinant mouse MDR3 (P-gp) expressed in Pichia pastoris, read-out: Activity
[19] = molecular target: T1, ATP-dependent translocase ABCB1; assay: Inhibition of P-gp overexpressed in human DU145-TxR cells assessed as increase in intracellular compound accumulation after 2.5 hrs in presence of tariquidar by LC-MS/MS analysis; type: cell-based; how it was run: as §1
[20] = molecular target: T3, P-glycoprotein (ABCB1, MDR1) ATPase; assay: Basal ATPase hydrolysis in recombinant human MDR1 expressed in Pichia pastoris measured after 30 mins in presence of NADH by coupled enzyme assay (reference value: 100 +/- 5 %); set-up: scale not given: the % may be the effect or the level left; settings: recombinant human MDR1 (P-gp) expressed in Pichia pastoris
[21] = molecular target: T2, P-glycoprotein (ABCB1, mouse MDR3) ATPase; assay: Stimulation of verampil-mediated ATPase hydrolysis in recombinant mouse MDR3 expressed in Pichia pastoris measured after 30 mins in presence of NADH by coupled enzyme assay (reference value: 100 +/- 8 %); set-up: scale not given: the % may be the effect or the level left; settings: recombinant mouse MDR3 (P-gp) expressed in Pichia pastoris, read-out: Activity

T1 sequence (P08183 whole entry): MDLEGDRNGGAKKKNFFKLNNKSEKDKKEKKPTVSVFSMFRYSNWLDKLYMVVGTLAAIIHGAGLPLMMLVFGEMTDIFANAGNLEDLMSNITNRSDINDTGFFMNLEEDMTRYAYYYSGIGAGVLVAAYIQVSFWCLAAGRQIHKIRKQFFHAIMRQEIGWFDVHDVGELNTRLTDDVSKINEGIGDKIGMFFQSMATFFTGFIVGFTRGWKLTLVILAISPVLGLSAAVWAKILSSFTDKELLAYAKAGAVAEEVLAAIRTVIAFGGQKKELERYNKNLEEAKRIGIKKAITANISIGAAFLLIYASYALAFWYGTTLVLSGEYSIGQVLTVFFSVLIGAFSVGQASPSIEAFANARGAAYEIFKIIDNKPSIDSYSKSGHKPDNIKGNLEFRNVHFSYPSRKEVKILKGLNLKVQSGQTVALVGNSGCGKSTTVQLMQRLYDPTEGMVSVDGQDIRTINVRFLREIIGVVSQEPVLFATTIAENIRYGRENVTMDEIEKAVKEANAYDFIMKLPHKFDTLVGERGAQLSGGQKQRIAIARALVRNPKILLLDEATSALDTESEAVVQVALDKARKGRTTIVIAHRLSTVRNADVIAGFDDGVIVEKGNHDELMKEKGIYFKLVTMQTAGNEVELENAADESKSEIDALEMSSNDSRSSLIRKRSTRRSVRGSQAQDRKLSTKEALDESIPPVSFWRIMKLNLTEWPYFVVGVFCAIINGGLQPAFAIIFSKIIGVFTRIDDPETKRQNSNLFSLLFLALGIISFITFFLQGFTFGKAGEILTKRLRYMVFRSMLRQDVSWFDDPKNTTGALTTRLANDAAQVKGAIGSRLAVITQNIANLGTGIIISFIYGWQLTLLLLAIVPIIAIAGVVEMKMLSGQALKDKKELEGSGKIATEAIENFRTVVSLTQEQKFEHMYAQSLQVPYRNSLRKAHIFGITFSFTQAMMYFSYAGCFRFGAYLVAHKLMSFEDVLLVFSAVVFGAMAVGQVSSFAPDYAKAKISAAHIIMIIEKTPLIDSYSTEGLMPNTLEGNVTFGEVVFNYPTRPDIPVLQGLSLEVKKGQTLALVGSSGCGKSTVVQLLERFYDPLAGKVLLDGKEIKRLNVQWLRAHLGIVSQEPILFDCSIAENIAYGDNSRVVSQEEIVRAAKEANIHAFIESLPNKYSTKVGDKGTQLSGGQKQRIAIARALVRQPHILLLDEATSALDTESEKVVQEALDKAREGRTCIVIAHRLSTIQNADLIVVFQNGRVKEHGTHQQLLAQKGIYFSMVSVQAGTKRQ
T3 sequence (P08183 whole entry): as above
T2 sequence (P21447 whole entry): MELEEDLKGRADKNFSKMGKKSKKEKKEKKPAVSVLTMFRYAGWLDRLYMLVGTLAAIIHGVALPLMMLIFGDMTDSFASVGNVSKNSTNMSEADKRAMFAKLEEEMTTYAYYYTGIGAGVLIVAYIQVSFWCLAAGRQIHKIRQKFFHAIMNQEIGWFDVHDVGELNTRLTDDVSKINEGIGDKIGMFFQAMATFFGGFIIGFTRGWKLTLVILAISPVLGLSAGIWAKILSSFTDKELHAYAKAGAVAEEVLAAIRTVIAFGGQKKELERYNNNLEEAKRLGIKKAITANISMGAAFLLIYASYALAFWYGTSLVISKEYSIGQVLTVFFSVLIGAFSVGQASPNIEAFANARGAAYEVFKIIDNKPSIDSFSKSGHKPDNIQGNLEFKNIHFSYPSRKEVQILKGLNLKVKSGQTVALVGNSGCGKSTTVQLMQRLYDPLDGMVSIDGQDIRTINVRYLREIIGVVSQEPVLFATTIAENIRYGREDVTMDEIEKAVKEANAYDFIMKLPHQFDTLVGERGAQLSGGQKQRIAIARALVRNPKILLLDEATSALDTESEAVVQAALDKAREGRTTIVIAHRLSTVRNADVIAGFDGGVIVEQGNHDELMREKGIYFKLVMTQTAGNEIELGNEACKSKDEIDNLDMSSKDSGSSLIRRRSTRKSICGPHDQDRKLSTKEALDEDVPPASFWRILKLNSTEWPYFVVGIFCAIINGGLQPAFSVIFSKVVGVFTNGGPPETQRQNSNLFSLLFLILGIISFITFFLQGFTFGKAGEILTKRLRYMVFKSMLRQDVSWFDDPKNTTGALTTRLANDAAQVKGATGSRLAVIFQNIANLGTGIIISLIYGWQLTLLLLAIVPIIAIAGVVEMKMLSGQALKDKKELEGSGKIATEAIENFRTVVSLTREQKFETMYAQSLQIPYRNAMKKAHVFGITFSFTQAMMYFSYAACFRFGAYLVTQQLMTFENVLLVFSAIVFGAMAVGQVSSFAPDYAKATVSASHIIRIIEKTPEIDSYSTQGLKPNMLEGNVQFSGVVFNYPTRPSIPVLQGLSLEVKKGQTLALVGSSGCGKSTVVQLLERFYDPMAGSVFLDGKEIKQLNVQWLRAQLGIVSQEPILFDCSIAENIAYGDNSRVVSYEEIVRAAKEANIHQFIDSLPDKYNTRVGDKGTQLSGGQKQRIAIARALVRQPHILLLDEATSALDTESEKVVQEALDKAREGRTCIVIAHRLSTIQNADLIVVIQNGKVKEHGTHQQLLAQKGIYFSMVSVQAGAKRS

Row | Structure (SMILES) | Ratio [1] | fold change (FC) [2] | Activity at 0.5 h [3] | fold change (FC) [4] | Activity at 0.5 h [5] | Activity at 0.5 h [6] | inhibition (INH) [7] | Activity [8] | inhibition (INH) [9] | fold change (FC) [10] | Kd [11] | fold change (FC) [12] | fold change (FC) [13] | fold change (FC) [14] | fold change (FC) [15] | fold change (FC) [16] | Activity at 0.5 h [17] | Activity at 0.5 h [18] | inhibition (INH) [19] | other results
1 | Cc1cc(C)c(-c2cc(NC(=O)CSc3nnc4c(n3)[nH]c3ccccc34)n(-c3ccccc3)n2)cc1C | 1 | 1.5 | 101% | 5 | 66% | 68% | Active | 1.8 | Active | 125 | 24.1 µM | 9.2 | 101 | 3.4 | 125 | 3.4 | 87% |  |  | 
2 | Cc1cc(C)c(-c2cc(NC(=O)CSCC(=O)NCc3ccc(F)cc3)n(-c3ccccc3)n2)cc1C | 1.3 | 1.4 | 143% | 4.6 | 59% |  | Active | 1.9 | Active | 11 | 25.7 µM | 0.5 | 5.6 | 0.2 | 16 | 0.3 | 95% | 98% | Active | 
3 | Cc1cc(C)c(-c2cc(NC(=O)CSc3n[nH]c(C4CC4)n3)n(-c3ccccc3)n2)cc1C | 1 | 1 | 95% | 3 | 62% | 49% | Active | 1.9 | Active | 36 | 71 µM | 1 | 11 | 1 | 101 | 1 |  |  |  | 
4 | Cc1cc(C)c(-c2cc(NC(=O)CSCC(=O)c3ccc4c(c3)Cc3ccccc3-4)n(-c3ccccc3)n2)cc1C | 1.1 | 2.4 | 105% | 8 | 64% |  | Active | 1.7 | Active | 34 | 23.1 µM | 1.3 | 14 | 0.4 | 37 | 1 |  | 108% |  | Activity at 0.5 h [20]: 69%
5 | Cc1cc(C)c(-c2cc(NC(=O)CSCC(=O)N3c4ccccc4CCc4ccccc43)n(-c3ccccc3)n2)cc1C | 1 | 3.8 | 88% | 13 | 62% | 50% | Active | 1.8 | Active | 353 | 36.9 µM | 3.7 | 41 | 5 | 530 | 10 | 83% |  |  | 
6 | COc1cc(NC(=O)CSCC(=O)Nc2cc(-c3cc(C)c(C)cc3C)nn2-c2ccccc2)cc(OC)c1OC | 1.9 | 3.4 |  | 11 | 61% |  | Active | 1.2 | Active | 3312 | 20.1 µM | 102 | 1116 | 300 | 30286 | 92 | 89% |  | Active | Activity at 0.5 h [21]: 194%
